From ChEMBL document CHEMBL4622886, “Leucinostatins from Ophiocordyceps spp. and Purpureocillium spp. Demonstrate Selective Antiproliferative Effects in Cells Representing the Luminal Androgen Receptor Subtype of Triple Negative Breast Cancer” (2020)
Active and inactive are the calls of the source. The calls are words filed in the database; no cut-off is given here. Numbered stars: 1 amine (or outer) side, 2 acyl side, 3 side chain; on linkers, the order of the positions; unused ones are H or OH. Square brackets hold non-standard residues; d marks the D form. Peptide text beside a SMILES is read from it. * marks the point of attachment. X1 = CCC(=O)C[C@@H](O)C[C@@H](C)C[C@H](N[*:1])C(=O)[*:2]; X4 = CCCC[C@@H](O)C[C@@H](C)C[C@H](N[*:1])C(=O)[*:2]; X2 = CCC(=O)/C=C/C[C@@H](C)C[C@H](N[*:1])C(=O)[*:2]; X3 = CCC(=O)CCC[C@@H](C)C[C@H](N[*:1])C(=O)[*:2]; Hexenoyl(2E,4S-Me) = CC[C@H](C)/C=C/C(=O)*; Leu(3R-OH) = CC(C)[C@@H](O)[C@H](N)C(=O)O; NH((S)CH(Me)CH2NMe2) = C[C@@H](CN(C)C)N*; Pro(4S-Me) = C[C@@H]1CN[C@H](C(=O)O)C1; NH((S)CH(CH3)CH2NHMe) = CNC[C@H](C)N*; Aib = CC(C)(N)C(=O)O; βAla = NCCC(=O)O

Columns and labels:
HCC1806 [1] = assay: Antiproliferative activity against human HCC1806 cells at >1 uM incubated for 48 hrs by sulforhodamine B assay; type: functional, cell-based
Procedure, shortened: (§1)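 Cells (RPMI-1640 with 5% FBS, 0.5% gentamicin; used within 4 months of thaw) were seeded at set densities, allowed to adhere, then treated 48 h with compound or DMSO vehicle. Cells were fixed and SRB-stained, with absorbance read at 560 nm. GI50 vs vehicle was taken by non-linear regression; three independent experiments, each in triplicate.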

SUM185PE [2] = assay: Antiproliferative activity against human SUM185PE cells at 1 to 100 nM incubated for 48 hrs by sulforhodamine B assay; type: functional, cell-based
Procedure, shortened: (§2)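 IMEM with 5% FBS and 0.3% gentamicin; cells used within 4 months of thaw. After seeding at set densities and adhering, cells got compound or DMSO vehicle for 48 h, then were fixed and SRB-stained, with A560 read. GI50 (50% proliferation inhibition vs vehicle) came from non-linear regression of concentration-response curves; three independent experiments, each in triplicate.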

SUM185PE [3] = assay: Antiproliferative activity against human SUM185PE cells incubated for 48 hrs by sulforhodamine B assay; type: functional; procedure, shortened: as §2
HCC1937 [4] = assay: Antiproliferative activity against human HCC1937 cells up to 100 nM incubated for 48 hrs by sulforhodamine B assay; type: functional, cell-based; procedure, shortened: as §1
HCC1806 [5] = assay: Antiproliferative activity against human HCC1806 cells up to 100 nM incubated for 48 hrs by sulforhodamine B assay; type: functional, cell-based; procedure, shortened: as §1
MDA-MB-453 [6] = assay: Antiproliferative activity against human MDA-MB-453 cells at > 1 uM incubated for 48 hrs by sulforhodamine B assay; type: functional, cell-based; procedure, shortened: as §2
MDA-MB-453 [7] = assay: Antiproliferative activity against human MDA-MB-453 cells at 1 to 100 nM incubated for 48 hrs by sulforhodamine B assay; type: functional, cell-based; procedure, shortened: as §2
MDA-MB-231 [8] = assay: Antiproliferative activity against human MDA-MB-231 cells incubated for 48 hrs by sulforhodamine B assay; type: functional; conditions: MDA-MB-231, 48 h; procedure, shortened: as §2
MDA-MB-453 [9] = assay: Antiproliferative activity against human MDA-MB-453 cells incubated for 48 hrs by sulforhodamine B assay; type: functional; conditions: MDA-MB-453, 48 h; procedure, shortened: as §2
MDA-MB-231 [10] = assay: Antiproliferative activity against human MDA-MB-231 cells at > 1 uM incubated for 48 hrs by sulforhodamine B assay; type: functional, cell-based; procedure, shortened: as §2
BT-549 [11] = assay: Antiproliferative activity against human BT549 cells at >1 uM incubated for 48 hrs by sulforhodamine B assay; type: functional, cell-based; procedure, shortened: as §1
MDA-MB-231 [12] = assay: Antiproliferative activity against human MDA-MB-231 cells up to 100 nM incubated for 48 hrs by sulforhodamine B assay; type: functional, cell-based; procedure, shortened: as §2
BT-549 [13] = assay: Antiproliferative activity against human BT549 cells up to 100 nM incubated for 48 hrs by sulforhodamine B assay; type: functional, cell-based; procedure, shortened: as §1
HCC1937 [14] = assay: Antiproliferative activity against human HCC1937 cells at >1 uM incubated for 48 hrs by sulforhodamine B assay; type: functional, cell-based; procedure, shortened: as §1

| SMILES | Activity (HCC1806 [1]) | Activity (SUM185PE [2]) | GI50 (SUM185PE [3]) [nM] | Activity (HCC1937 [4]) | Activity (HCC1806 [5]) | Activity (MDA-MB-453 [6]) | Activity (MDA-MB-453 [7]) | GI50 (MDA-MB-231 [8]) [nM] | GI50 (MDA-MB-453 [9]) [nM] | Activity (MDA-MB-231 [10]) | Activity (BT-549 [11]) | Activity (MDA-MB-231 [12]) | Activity (BT-549 [13]) | Activity (HCC1937 [14]) |
| --- | --- | --- | --- | --- | --- | --- | --- | --- | --- | --- | --- | --- | --- | --- |
| CC[C@H](C)/C=C/C(=O)N1C[C@@H](C)C[C@H]1C(=O)N[C@@H](CC(C)C)C(=O)N[C@H](C(=O)NC(C)(C)C(=O)N[C@@H](CC(C)C)C(=O)N[C@@H](CC(C)C)C(=O)NC(C)(C)C(=O)NC(C)(C)C(=O)NCCC(=O)N[C@@H](C)CNC)[C@H](O)C(C)C ({Hexenoyl(2E,4S-Me)}-[Pro(4S-Me)]L[Leu(3R-OH)][Aib]LL[Aib][Aib][βAla]-{NH((S)CH(CH3)CH2NHMe)}) | Active | Active | 2 | inactive | inactive | Active | Active | > 100 | 2.6 | Active | Active | inactive | inactive | Active |
| CC[C@H](C)/C=C/C(=O)N1C[C@@H](C)C[C@H]1C(=O)N[C@@H](CC(C)C)C(=O)N[C@H](C(=O)NC(C)(C)C(=O)N[C@@H](CC(C)C)C(=O)N[C@@H](CC(C)C)C(=O)NC(C)(C)C(=O)NC(C)(C)C(=O)NCCC(=O)N[C@@H](C)CN(C)C)[C@H](O)C(C)C ({Hexenoyl(2E,4S-Me)}-[Pro(4S-Me)]L[Leu(3R-OH)][Aib]LL[Aib][Aib][βAla]-{NH((S)CH(Me)CH2NMe2)}) | Active | Active | 1.4 | inactive | inactive | Active | Active | > 100 | 2.3 | Active | Active | inactive | inactive | Active |
| CCC(=O)C[C@@H](O)C[C@@H](C)C[C@H](NC(=O)[C@@H]1C[C@H](C)CN1C(=O)/C=C/[C@@H](C)CC)C(=O)N[C@H](C(=O)NC(C)(C)C(=O)N[C@@H](CC(C)C)C(=O)N[C@@H](CC(C)C)C(=O)NC(C)(C)C(=O)NC(C)(C)C(=O)NCCC(=O)N[C@@H](C)CN(C)C)[C@H](O)C(C)C ({Hexenoyl(2E,4S-Me)}-[Pro(4S-Me)][X1][Leu(3R-OH)][Aib]LL[Aib][Aib][βAla]-{NH((S)CH(Me)CH2NMe2)}) | Active | Active |  | inactive | inactive | Active | Active |  |  | Active | Active | inactive | inactive | Active |
| CCC(=O)/C=C/C[C@@H](C)C[C@H](NC(=O)[C@@H]1C[C@H](C)CN1C(=O)/C=C/[C@@H](C)CC)C(=O)N[C@H](C(=O)NC(C)(C)C(=O)N[C@@H](CC(C)C)C(=O)N[C@@H](CC(C)C)C(=O)NC(C)(C)C(=O)NC(C)(C)C(=O)NCCC(=O)N[C@@H](C)CNC)[C@H](O)C(C)C ({Hexenoyl(2E,4S-Me)}-[Pro(4S-Me)][X2][Leu(3R-OH)][Aib]LL[Aib][Aib][βAla]-{NH((S)CH(CH3)CH2NHMe)}) | Active | Active | 2.2 | inactive | inactive | Active | Active | > 100 | 4 | Active | Active | inactive | inactive | Active |
| CCC(=O)CCC[C@@H](C)C[C@H](NC(=O)[C@@H]1C[C@H](C)CN1C(=O)/C=C/[C@@H](C)CC)C(=O)N[C@H](C(=O)NC(C)(C)C(=O)N[C@@H](CC(C)C)C(=O)N[C@@H](CC(C)C)C(=O)NC(C)(C)C(=O)NC(C)(C)C(=O)NCCC(=O)N[C@@H](C)CNC)[C@H](O)C(C)C ({Hexenoyl(2E,4S-Me)}-[Pro(4S-Me)][X3][Leu(3R-OH)][Aib]LL[Aib][Aib][βAla]-{NH((S)CH(CH3)CH2NHMe)}) | Active | Active |  | inactive | inactive | Active | Active | > 100 |  | Active | Active | inactive | inactive | Active |
| CCC(=O)CCC[C@@H](C)C[C@H](NC(=O)[C@@H]1C[C@H](C)CN1C(=O)/C=C/[C@@H](C)CC)C(=O)N[C@H](C(=O)NC(C)(C)C(=O)N[C@@H](CC(C)C)C(=O)N[C@@H](CC(C)C)C(=O)NC(C)(C)C(=O)NC(C)(C)C(=O)NCCC(=O)N[C@@H](C)CN(C)C)[C@H](O)C(C)C ({Hexenoyl(2E,4S-Me)}-[Pro(4S-Me)][X3][Leu(3R-OH)][Aib]LL[Aib][Aib][βAla]-{NH((S)CH(Me)CH2NMe2)}) | Active | Active |  | inactive | inactive | Active | Active | > 100 |  | Active | Active | inactive | inactive | Active |
| CCCC[C@@H](O)C[C@@H](C)C[C@H](NC(=O)[C@@H]1C[C@H](C)CN1C(=O)/C=C/[C@@H](C)CC)C(=O)N[C@H](C(=O)NC(C)(C)C(=O)N[C@@H](CC(C)C)C(=O)N[C@@H](CC(C)C)C(=O)NC(C)(C)C(=O)NC(C)(C)C(=O)NCCC(=O)N[C@@H](C)CNC)[C@H](O)C(C)C ({Hexenoyl(2E,4S-Me)}-[Pro(4S-Me)][X4][Leu(3R-OH)][Aib]LL[Aib][Aib][βAla]-{NH((S)CH(CH3)CH2NHMe)}) | Active | Active |  | inactive | inactive | Active | Active | > 100 |  | Active | Active | inactive | inactive | Active |
| CCCC[C@@H](O)C[C@@H](C)C[C@H](NC(=O)[C@@H]1C[C@H](C)CN1C(=O)/C=C/[C@@H](C)CC)C(=O)N[C@H](C(=O)NC(C)(C)C(=O)N[C@@H](CC(C)C)C(=O)N[C@@H](CC(C)C)C(=O)NC(C)(C)C(=O)NC(C)(C)C(=O)NCCC(=O)N[C@@H](C)CN(C)C)[C@H](O)C(C)C ({Hexenoyl(2E,4S-Me)}-[Pro(4S-Me)][X4][Leu(3R-OH)][Aib]LL[Aib][Aib][βAla]-{NH((S)CH(Me)CH2NMe2)}) | Active | Active |  | inactive | inactive | Active | Active | > 100 |  | Active | Active | inactive | inactive | Active |
